From PubChem BioAssay
Rows were chosen to be rich in hits. Some 2.3% of all compounds tested hit in one or more screens of this group.
TRPC6 activator: activators of mouse TRPC6 channel. AID 2550. HEK293-TRPC6 membrane potential dye fluorescence; active compounds read high. 310,000 compounds, 0.13% hits. B-score at 10 µM;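 active = B-score of the integrated fluorescence ratio above library mean plus 3 SD, and starting fluorescence ratio within library mean plus 5 SD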;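 also: higher score means more depolarization so channel activation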
TRPC4 agonist: TRPC4 (mouse) channel activation. Q9QUQ5. HEK293 TRPC4beta/mu-opioid, Fluo4 calcium fluorescence; active compounds read high. B-score at 10 µM. 310,000 compounds, 0.49% hits. AID 2237;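 active = B-score above 5 SD of library B-scores, and initial fluorescence ratio not above library mean plus 5 SD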;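 also: positive B-score marks a calcium rise read as TRPC4 activation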
Target sequence (Q9QUQ5 whole entry, looked up): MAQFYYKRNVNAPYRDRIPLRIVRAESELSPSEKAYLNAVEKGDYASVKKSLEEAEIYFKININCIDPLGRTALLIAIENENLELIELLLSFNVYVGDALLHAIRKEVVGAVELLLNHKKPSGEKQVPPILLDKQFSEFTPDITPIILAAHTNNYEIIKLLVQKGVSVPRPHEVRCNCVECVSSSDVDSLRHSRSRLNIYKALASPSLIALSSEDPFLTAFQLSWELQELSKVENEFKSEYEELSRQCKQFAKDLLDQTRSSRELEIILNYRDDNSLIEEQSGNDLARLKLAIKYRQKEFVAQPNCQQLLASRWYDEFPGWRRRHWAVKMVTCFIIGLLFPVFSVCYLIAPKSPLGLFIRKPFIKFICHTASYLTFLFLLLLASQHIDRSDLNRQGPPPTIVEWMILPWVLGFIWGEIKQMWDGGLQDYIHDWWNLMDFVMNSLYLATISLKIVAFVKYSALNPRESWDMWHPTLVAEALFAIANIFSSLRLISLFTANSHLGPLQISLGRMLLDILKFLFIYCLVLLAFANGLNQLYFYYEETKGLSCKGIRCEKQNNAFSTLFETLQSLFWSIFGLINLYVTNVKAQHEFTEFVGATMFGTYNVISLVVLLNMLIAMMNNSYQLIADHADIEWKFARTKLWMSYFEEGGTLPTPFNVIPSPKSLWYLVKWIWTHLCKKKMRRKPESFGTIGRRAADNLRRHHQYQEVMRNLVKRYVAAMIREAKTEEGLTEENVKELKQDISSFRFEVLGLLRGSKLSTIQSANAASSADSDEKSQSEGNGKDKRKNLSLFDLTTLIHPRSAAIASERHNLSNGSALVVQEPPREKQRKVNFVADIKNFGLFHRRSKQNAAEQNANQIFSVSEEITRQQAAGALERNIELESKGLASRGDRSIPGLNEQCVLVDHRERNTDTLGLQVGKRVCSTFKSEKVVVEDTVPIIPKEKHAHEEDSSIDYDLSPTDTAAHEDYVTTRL
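Assay system – TRPC4beta and mu-opioid receptor HEK293 stable cells · Measured by – Fluo4 fluorescence, kinetic · Schedule – dye loading 45 min room temperature, 110 s kinetic read · Read-out – B-scored integrated calcium fluorescence ratio · Controls – buffer and maximal DAMGO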
TRPC4 block: blocks the mouse TRPC4 cation channel; Q9QUQ5; HEK293 TRPC4beta/mu-opioid, DAMGO-evoked Fluo4 calcium flux; active compounds read low; B-score at 10 µM; 300,000 compounds, 0.39% hits; AID 2247;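 active = B-score over 3 SD under the library average, no early fluorescence shift, positive overall ratio signal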
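Assay system – HEK293 line stably carrying TRPC4beta and mu-opioid receptor · Doses – single dose · Detection – Fluo4 calcium-dye fluorescence, kinetic read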
TRPC4 PAM: allosteric potentiators of mouse TRPC4 channel | Q9QUQ5 | HEK293 TRPC4beta/mu-opioid, DAMGO EC20, Fluo-4 Ca2+ flux; active compounds read high | B-score at 10 µM | 310,000 compounds, 0.42% hits | AID 2227;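 active = B-score of calcium response area above 5 SD of library B-scores, with initial fluorescence ratio within 5 SD of library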;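 also: B-score of integrated fluorescence ratio over time as area under calcium response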
TRPC6 inhibitor: mouse TRPC6 channel inhibition | Q61143 | HEK293-TRPC6, membrane potential dye, ACh-evoked depolarization; active compounds read low | B-score at 10 µM | 310,000 compounds, 1.1% hits | AID 2553;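 active = B-score under library mean minus 3 SD, initial fluorescence not abnormally high, positive integrated signal ratio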;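 also: B-score derived from integrated fluorescence ratio over the kinetic read; more negative B-score means stronger inhibition of depolarization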
* = called active by the depositor.

How did O=c1oc2ccc3ccccc3c2cc1-c1nnc(-c2ccccc2)o1 do in these assays?
TRPC6 activator: inactive; TRPC4 agonist: inactive; TRPC4 block: -6*; TRPC4 PAM: inactive; TRPC6 inhibitor: inactive

How did CC1=NN(c2ccccc2)C(=O)/C1=C/c1c(O)n(-c2ccc(F)c(Cl)c2)[nH]c1=O do in these assays?
TRPC6 activator: inactive; TRPC4 agonist: inactive; TRPC4 block: -8*; TRPC4 PAM: inactive; TRPC6 inhibitor: inactive

What do the screens show for `COc1ccc(C2CC2/C(=N/O)c2ccccc2)cc1` (stereo not drawn)?
TRPC6 activator: inactive; TRPC4 agonist: inactive; TRPC4 block: -8*; TRPC4 PAM: inactive; TRPC6 inhibitor: inactive

How did CN(C)CCCN(C(=O)c1ccc(Br)s1)c1nc2cc3c(cc2s1)OCO3 do in these assays?
TRPC6 activator: inactive; TRPC4 agonist: inactive; TRPC4 block: -7*; TRPC4 PAM: inactive; TRPC6 inhibitor: inactive

What do the screens show for `COc1cc(NC(=O)CCN2CC(C)OC(C)C2)cc(OC)c1` (stereo not drawn)?
TRPC6 activator: inactive; TRPC4 agonist: inactive; TRPC4 block: inactive; TRPC4 PAM: inactive; TRPC6 inhibitor: inactive

What do the screens show for `Cc1ccccc1Cn1c(CN2CCc3ccccc3C2)nc2c1c(=O)n(C)c(=O)n2C`?
TRPC6 activator: inactive; TRPC4 agonist: 52*; TRPC4 block: inactive; TRPC4 PAM: 119*; TRPC6 inhibitor: inactive

Results for COc1cccc(CNC(=O)CCC2CCCN(C/C=C/c3ccccc3OC)C2)c1 (stereo not drawn) ?
TRPC6 activator: inactive; TRPC4 agonist: 73*; TRPC4 block: inactive; TRPC4 PAM: inactive; TRPC6 inhibitor: inactive

How did CCCOc1ccc(C(=O)NC(=S)NNC(=O)c2c(-c3ccccc3)noc2C)cc1 do in these assays?
TRPC6 activator: inactive; TRPC4 agonist: 194*; TRPC4 block: inactive; TRPC4 PAM: inactive; TRPC6 inhibitor: inactive

How did CCCCN1C(=O)C(=O)N(CC(=O)Nc2cc(OCC)c(N3CCOCC3)cc2OCC)C1=O do in these assays?
TRPC6 activator: inactive; TRPC4 agonist: inactive; TRPC4 block: inactive; TRPC4 PAM: 21*; TRPC6 inhibitor: inactive

What do the screens show for `CN1CCN(c2ccc(C(F)(F)F)cc2NC(=O)Nc2ccccc2)CC1`?
TRPC6 activator: inactive; TRPC4 agonist: 105*; TRPC4 block: inactive; TRPC4 PAM: 17*; TRPC6 inhibitor: inactive

How did Cc1ccc(S(=O)(=O)Nc2cccc(C(=O)NCC(c3ccco3)N3CCCCC3)c2)cc1F (stereo not drawn) do in these assays?
TRPC6 activator: inactive; TRPC4 agonist: inactive; TRPC4 block: -9*; TRPC4 PAM: inactive; TRPC6 inhibitor: inactive

Results for CCOc1ccc(NC(=O)CN(C)C(=O)c2sc3ccccc3c2Cl)cc1OCC ?
TRPC6 activator: inactive; TRPC4 agonist: inactive; TRPC4 block: inactive; TRPC4 PAM: inactive; TRPC6 inhibitor: inactive

Results for N#Cc1c(-c2cccs2)nc(SCc2ccc(Cl)cc2)[nH]c1=O ?
TRPC6 activator: inactive; TRPC4 agonist: inactive; TRPC4 block: -7*; TRPC4 PAM: 15*; TRPC6 inhibitor: inactive

Results for CCCN(CC(=O)Nc1ccccc1Br)CC(=O)Nc1ccc(F)c(F)c1F ?
TRPC6 activator: inactive; TRPC4 agonist: inactive; TRPC4 block: inactive; TRPC4 PAM: 12*; TRPC6 inhibitor: inactive

What do the screens show for `COc1cc2c(cc1OC)C(COc1ccc([N+](=O)[O-])cc1)N(C(C)=O)CC2` (stereo not drawn)?
TRPC6 activator: inactive; TRPC4 agonist: inactive; TRPC4 block: inactive; TRPC4 PAM: inactive; TRPC6 inhibitor: inactive

What do the screens show for `Cc1ccc(S(=O)(=O)N2CCOC23CCN(C(=O)C(=O)NCc2ccccc2)CC3)cc1`?
TRPC6 activator: inactive; TRPC4 agonist: inactive; TRPC4 block: inactive; TRPC4 PAM: inactive; TRPC6 inhibitor: inactive

How did CCN(CCn1cccn1)C(=O)c1cc(COc2ccc(F)cc2Cl)on1 do in these assays?
TRPC6 activator: inactive; TRPC4 agonist: inactive; TRPC4 block: inactive; TRPC4 PAM: inactive; TRPC6 inhibitor: inactive

How did c1ccc(-c2cn(-c3ccccc3)c3[n+]2CCCS3)cc1 do in these assays?
TRPC6 activator: inactive; TRPC4 agonist: inactive; TRPC4 block: inactive; TRPC4 PAM: inactive; TRPC6 inhibitor: inactive

What do the screens show for `CCCCOC(=O)/C(=C/c1cn(C)c2ccccc12)NC(=O)c1ccc(OC)cc1`?
TRPC6 activator: inactive; TRPC4 agonist: inactive; TRPC4 block: inactive; TRPC4 PAM: inactive; TRPC6 inhibitor: inactive

Results for CCOc1ccccc1N(C)C(=O)CCS(=O)(=O)c1ccc2c(c1)NC(=O)CO2 ?
TRPC6 activator: inactive; TRPC4 agonist: inactive; TRPC4 block: inactive; TRPC4 PAM: inactive; TRPC6 inhibitor: inactive

How did CCOc1ccccc1N(CC)C(=O)c1nn(C)c2c1CSc1ccccc1-2 do in these assays?
TRPC6 activator: inactive; TRPC4 agonist: inactive; TRPC4 block: -6*; TRPC4 PAM: inactive; TRPC6 inhibitor: inactive

How did COc1cc(C2=CCN(C(C)=O)CC2)ccc1OC(C)=O do in these assays?
TRPC6 activator: inactive; TRPC4 agonist: inactive; TRPC4 block: inactive; TRPC4 PAM: inactive; TRPC6 inhibitor: inactive

Results for COC(CNC(=O)c1ccc2c(c1)ncn2-c1cccc(F)c1)OC ?
TRPC6 activator: inactive; TRPC4 agonist: inactive; TRPC4 block: inactive; TRPC4 PAM: inactive; TRPC6 inhibitor: inactive

How did O=c1c(Cc2ccc(F)cc2)c(O)ccn1CCc1cnc[nH]1 do in these assays?
TRPC6 activator: inactive; TRPC4 agonist: 108*; TRPC4 block: inactive; TRPC4 PAM: inactive; TRPC6 inhibitor: inactive

How did O=C1CC(NS(=O)(=O)c2cccs2)CN1c1ccc(Cl)cc1 (stereo not drawn) do in these assays?
TRPC6 activator: inactive; TRPC4 agonist: inactive; TRPC4 block: inactive; TRPC4 PAM: inactive; TRPC6 inhibitor: inactive

What do the screens show for `COc1ccc(C(c2nnnn2C(C)(C)C)N2CCN(c3nc4ccccc4s3)CC2)cc1` (stereo not drawn)?
TRPC6 activator: inactive; TRPC4 agonist: inactive; TRPC4 block: inactive; TRPC4 PAM: inactive; TRPC6 inhibitor: inactive

What do the screens show for `CCOc1cc(N2CCOCC2)c(OCC)cc1NC(=O)CN1CCc2ccccc2C1`?
TRPC6 activator: inactive; TRPC4 agonist: inactive; TRPC4 block: inactive; TRPC4 PAM: 12*; TRPC6 inhibitor: inactive

How did COc1ccc(Br)cc1/C=N/Nc1ccccn1 do in these assays?
TRPC6 activator: inactive; TRPC4 agonist: inactive; TRPC4 block: inactive; TRPC4 PAM: inactive; TRPC6 inhibitor: inactive

How did CCCc1cc(=O)oc2cc(OC(C)C(=O)NCC3CCC(C(=O)O)CC3)ccc12 (stereo not drawn) do in these assays?
TRPC6 activator: inactive; TRPC4 agonist: inactive; TRPC4 block: inactive; TRPC4 PAM: inactive; TRPC6 inhibitor: inactive

Results for O=C(c1ccccc1F)N1CCN(c2ccc([N+](=O)[O-])c3cccnc23)CC1 ?
TRPC6 activator: inactive; TRPC4 agonist: inactive; TRPC4 block: inactive; TRPC4 PAM: 29*; TRPC6 inhibitor: inactive

Results for CCOc1ccccc1CN1CCNC(=O)C1CC(=O)NCCC1=CCCCC1 (stereo not drawn) ?
TRPC6 activator: inactive; TRPC4 agonist: inactive; TRPC4 block: inactive; TRPC4 PAM: inactive; TRPC6 inhibitor: inactive
